Results as given in ChEMBL document CHEMBL2380219, “Physalin A induces apoptotic cell death and protective autophagy in HT1080 human fibrosarcoma cells” (J Nat Prod, 2013).
Calls of active or inactive are those of the source. The calls are words filed in the database; no cut-off is given here.

Experiments:
Type in all cases: functional, cell-based
HT-1080 [1] = assay: Induction of autophagy in human HT1080 cells assessed as conversion from LC31to LC32 at 10 uM pretreated with 3MA for 1 hr prior to compound addition measured after 24 hrs by Western blotting analysis
Outline: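 HT1080 cells pretreated 1 h with 1 mM 3MA or 1 nM rapamycin, then 10 μM added for 24 h. Adherent and floating cells lysed in Hepes pH 7.4/Triton buffer. Equal protein on 12% SDS-PAGE and nitrocellulose, probed for beclin 1 and LC3, ECL detection. Normalized to β-actin, n = 3.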

HT-1080 [2] = assay: Induction of autophagy in human HT1080 cells assessed as conversion from LC31to LC32 at 10 uM by Western blotting analysis; details: TDE = time-dependent effect
Outline: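 HT1080 cells exposed to 10 μM for 6, 12, 18 and 24 h, then lysed in Hepes pH 7.4/Triton buffer at 4 °C for 60 min. Equal protein run on 12% SDS-PAGE, blotted to nitrocellulose, probed for beclin 1 and LC3, ECL detection. Densities taken relative to β-actin, n = 3.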

HT-1080 [3] = assay: Induction of apoptosis in human HT1080 cells assessed as increase in FAS protein expression at 10 uM after 6 to 24 hrs by Western blotting analysis
Outline: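 HT1080 cells treated with 10 μM for 6, 12, 18 and 24 h. Adherent and floating cells lysed 60 min at 4 °C in Hepes pH 7.4/1% Triton X-100 buffer with phosphatase and protease inhibitors. Equal protein run on 12% SDS-PAGE, transferred to nitrocellulose, probed with specific antibodies, HRP/ECL detection. Band density normalized to β-actin; n = 3.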

For C=C1C(=O)O[C@@H]2C[C@@]1(C)[C@@H]1C(=O)[C@]3(O)O[C@]14[C@@]2(C)OC(=O)[C@@]4(O)CC[C@H]1[C@H]3[C@H](O)C=C2CC=CC(=O)[C@@]21C [PHYSALIN A], the Activity (HT-1080 [1]) was “inactive”, the Activity (HT-1080 [2]) was “tde” and the Activity (HT-1080 [3]) was “Active”.
